Structures are written as SMILES.

What all share (type): functional
The species named for assay [1] is Rattus norvegicus. In words: Ability to inhibit the uptake of dopamine [3H]DA in to rat brain synaptosomes. The method in brief: (§1)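 Crude S1 synaptosomes from male Sprague–Dawley rat frontal/temporal cortex and striatum (sucrose–Tris–glucose, pH 7.4; 1000g, 15 min, 4 °C). Five drug levels, triplicate, with [3H]DA 25 nM or [3H]l-NE 50 nM final, in pargyline-containing Tris saline buffer. Preincubation 5 min, then 5 min uptake at 37 °C. Filtered, counted by scintillation, 0 °C uptake subtracted. IC50 read from sigmoidal fit.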

The species named for assay [2] is Rattus norvegicus. In words: Ability to inhibit the uptake of norepinephrine [3H]-NE in to rat brain synaptosomes. In short, it runs like this:
as §1

Assay [3] can be described thus: Eudisimic ratio for DA uptake is the ratio of the IC50 values l-isomer and d-isomer. In short, it runs like this: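 Eudismic ratio: IC50 of the l-isomer divided by IC50 of the d-isomer for each enantiomeric pair. IC50s came from rat synaptosomal [3H]DA or [3H]l-NE uptake, with five drug concentrations in triplicate and 5 min at 37 °C.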

Take `COC(=O)[C@@H](c1ccccc1)[C@@H]1CCCCN1`: the IC50 (commonly the concentration needed to halve the response being measured) in the assay listed under Rattus norvegicus [1] turned out to be 1470 nM; in the assay listed under Rattus norvegicus [2] it was 876 nM.
For `COC(=O)[C@H](c1ccc(Br)cc1)[C@H]1CCCCN1` the same measures were 22.5 nM and 9.34 nM.
In the case of `COC(=O)[C@H](c1ccc(OC)cc1)[C@H]1CCCCN1`, the IC50 is 205 nM in the assay listed under Rattus norvegicus [1] and 73 nM in the assay filed under Rattus norvegicus [2]. The Eudismic ratio in assay [3] was determined as 17.5.
As for `COC(=O)C(c1ccccc1)C1CCCCN1` (racemic) [METHYLPHENIDATE], the IC50 in the assay listed under Rattus norvegicus [1] was 438 nM; in the assay filed under Rattus norvegicus [2] it was 171 nM.
The matching figures for `COC(=O)[C@@H](c1ccc(OC)cc1)[C@@H]1CCCCN1`: 3590 nM and 1300 nM.
Consider `COC(=O)[C@@H](c1ccc(Br)cc1)[C@@H]1CCCCN1`, for which the IC50 was 408 nM in the assay filed under Rattus norvegicus [1] and 248 nM in the assay listed under Rattus norvegicus [2].
`COC(=O)[C@H](c1ccccc1)[C@H]1CCCCN1` [DEXMETHYLPHENIDATE]: the IC50 was found to be 171 nM in the assay listed under Rattus norvegicus [1] and 128 nM in the assay listed under Rattus norvegicus [2].
